The source made the active and inactive calls. The rule behind the calls is not given here.

Data set [1] in a line: Binding affinity to the recombinant SARS-Cov-2 Spike protein subunit S1 by QCM-D measurement. The arrangement: species or system Severe acute respiratory syndrome coronavirus 2. An outline of the steps: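 Peptides were thiolated and coated onto 5 MHz gold QCM-D sensors for 30 min at room temperature. Recombinant S1 protein then flowed over as mobile phase at 300 μL/min, 37 °C, in PBS. Kd came from nonlinear regression of saturated binding mass (Δm) against […] (nM).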

For data set [2], the system named is A549. Description: Cytotoxicity against human A549 cells assessed as cell viability at 0.001 to 100 uM measured after 48 hrs using CCK-8 assay. The settings on record: a549, 48 h, dose 0.001-100 µM. Format: cell-based. An outline of the steps: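 A549 cells were grown in McCoy-5A with 10% FBS. They were exposed to peptides at 1 nM–100 μM (tenfold steps) for 48 h, with medium alone as control. After a PBS wash, CCK-8 was added and incubated at 37 °C. OD was read at 450/630 nm and normalised to control, n = 3.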

Data set [3] has as its system 293T/ACE2. The data set can be described thus: Cytotoxicity against human 293T/ACE2 cells assessed as cell viability at 0.001 to 100 uM measured after 48 hrs using CCK-8 assay. The settings on record: dose 0.001-100 µM. The format is functional, cell-based. In short, it runs like this:
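293T-ACE2⁺ cells were grown in high-glucose DMEM with 10% FBS and 500 μg/mL hygromycin. They were exposed to peptides at 1 nM–100 μM (tenfold steps) for 48 h, with medium alone as control. After a PBS wash, CCK-8 was added and incubated at 37 °C. OD was read at 450/630 nm and normalised to control, n = 3.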
A general note: Tetrazolium assays rely on reduction of a dye to a coloured formazan, in cell work by metabolically active cells.

The subject of data set [4] is A549. Description: Inhibition of recombinant SARS-Cov-2 Spike protein subunit S1 binding to human A549 cells preincubated for 1 hr by Western blot analysis. Format: cell-based. The settings on record: Severe acute respiratory syndrome coronavirus 2. In short, it runs like this:
(§1)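 Recombinant S1 protein was preincubated with peptides for 1 h at 37 °C, then added to A549 or 293T-ACE2⁺ cells for 1 h. Cells were washed, lysed in RIPA with PMSF and phosphatase inhibitor, and equal protein was run on SDS-PAGE. Blots on PVDF were probed with anti-S1 rabbit pAb, with ACTB as loading reference, and detected by chemiluminescence.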
In general terms: Immunoblotting shows a protein as a band on a membrane.

Data set [5] deals with 293T/ACE2. The data set can be described thus: Inhibition of recombinant SARS-Cov-2 Spike protein subunit S1 binding to human 293T/ACE2 cells preincubated for 1 hr by Western blot analysis. The settings on record: Severe acute respiratory syndrome coronavirus 2. Format: cell-based. In short, it runs like this: as §1
For data set [6], the system named is 293T/ACE2. Description: Inhibition of Spike protein subunit S in SARS-CoV-2 pseudovirus assessed as inhibition of infection in human 293T/ACE2 cells by measuring decrease in luciferase activity at 0.000001 to 100 uM pretreated for 1 hr. Format: cell-based. The settings on record: Severe acute respiratory syndrome coronavirus 2, dose lower 1e-06 µM, dose upper 100.0 µM. An outline of the steps: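 The pseudovirus was HIV-1-based, bought ready-made, and carried S protein with luciferase and GFP reporters. It was pre-mixed with serially diluted peptides (1 pM–100 μM) for 1 h at 37 °C, then added to 293T-ACE2⁺ cells for 1 h. Medium was then replaced, followed by 47 h further culture. Infection rate was derived from luciferase activity.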

Data set [7] concerns 293T/ACE2. Description: Inhibition of Spike protein subunit S in SARS-CoV-2 pseudovirus assessed as inhibition of infection in human 293T/ACE2 cells by measuring decrease in fluorescence intensity at 0.000001 to 100 uM pretreated for 1 hr. Format: cell-based. The settings on record: Severe acute respiratory syndrome coronavirus 2, dose lower 1e-06 µM, dose upper 100.0 µM. An outline of the steps: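 A bought-in HIV-1-based S-pseudotyped reporter virus expressing GFP was preincubated with serially diluted peptides for 1 h at 37 °C. It was then applied to 293T-ACE2⁺ cells for 1 h and replaced with fresh medium, followed by 47 h more culture. Cellular GFP fluorescence intensity was observed.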

As to H-GDGVYYPRDVFDSSVLDSTQR-OH, the Kd (as a rule, the constant that tells how readily two partners part at equilibrium) in data set [1] is 5.6 nM. Further, the Activity entry in data set [2] is “Non-Toxic”; in data set [3], “Not toxic”. The inhibition result in data set [4], in data set [5], in data set [6] and in data set [7] was “Active” throughout.

As to H-GDLFDDSNLDPFRDRISTRR-OH, in data set [1], the equilibrium dissociation constant (Kd) amounted to 37.5 nM. The Activity entry in data set [2] was “Non-Toxic”; in data set [3], “Not toxic”. Moreover, the inhibition result in data set [4], in data set [5], in data set [6] and in data set [7] was “Active” in each case.

For H-GDRIARTTRAVDRPQTLRR-OH, in data set [1], the Kd came out at 76.9 nM. The values for the Activity entry in data set [2] and in data set [3] were “Non-Toxic” and “Not toxic”, respectively. For the same substance, the inhibition entry in data set [4], in data set [5], in data set [6] and in data set [7] was “Active” in each case.

The values above are taken from ChEMBL document CHEMBL5029161, “Synthetic Neutralizing Peptides Inhibit the Host Cell Binding of Spike Protein and Block Infection of SARS-CoV-2” (J Med Chem, 2021).
